# Measurements taken from ChEMBL document CHEMBL2086304, “Synthesis and in vitro antimycobacterial and isocitrate lyase inhibition properties of novel 2-methoxy-2'-hydroxybenzanilides, their thioxo analogues and benzoxazoles” (Eur J Med Chem, 2012).
# What was measured:
# [1] = system: Mycobacterium tuberculosis; test: Antimycobacterial activity against Mycobacterium tuberculosis 331/88 after 14 days by micromethod; format: functional; conditions: 331/88, 336 h
# Outline: (§1)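 Inocula: M. tuberculosis My 331/88 at 10^-3 dilution, M. avium My 330/88 at 10^-5, M. kansasii My 235/80 and clinical isolate 6509/96 at 10^-4. Compounds added in DMSO at 1000 down to 0.5 (twofold series). Read at 14 and 21 days, plus 7 days for M. kansasii. MIC taken as lowest concentration inhibiting growth.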
# [2] = system: Mycobacterium tuberculosis; test: Antimycobacterial activity against Mycobacterium tuberculosis 331/88 after 21 days by micromethod; format: functional; conditions: 331/88, 504 h; outline: as §1
# Mycobacterium avium [3] = test: Antimycobacterial activity against isoniazid resistance Mycobacterium avium 330/88 after 14 days by micromethod; format: functional; conditions: 330/88, 336 h; outline: as §1
# Mycobacterium avium [4] = test: Antimycobacterial activity against isoniazid resistance Mycobacterium avium 330/88 after 21 days by micromethod; format: functional; conditions: 330/88, 504 h; outline: as §1
# Mycobacterium kansasii [5] = test: Antimycobacterial activity against Mycobacterium kansasii 6509/96 clinical isolate after 7 days by micromethod; format: functional; conditions: 6509/96, 168 h; outline: as §1
# Mycobacterium kansasii [6] = test: Antimycobacterial activity against isoniazid resistance Mycobacterium kansasii 225/80 after 7 days by micromethod; format: functional; conditions: 225/80, 168 h
# Mycobacterium kansasii [7] = test: Antimycobacterial activity against isoniazid resistance Mycobacterium kansasii 225/80 after 14 days by micromethod; format: functional; conditions: 225/80, 336 h
# Mycobacterium kansasii [8] = test: Antimycobacterial activity against isoniazid resistance Mycobacterium kansasii 225/80 after 21 days by micromethod; format: functional; conditions: 225/80, 504 h
# Mycobacterium kansasii [9] = test: Antimycobacterial activity against Mycobacterium kansasii 6509/96 clinical isolate after 14 days by micromethod; format: functional; conditions: 6509/96, 336 h; outline: as §1
# Mycobacterium kansasii [10] = test: Antimycobacterial activity against Mycobacterium kansasii 6509/96 clinical isolate after 21 days by micromethod; format: functional; conditions: 6509/96, 504 h; outline: as §1
# [11] = target: T1, Isocitrate lyase (Mycobacterium tuberculosis) (UniProt P9WKK7); test: Inhibition of Mycobacterium tuberculosis H37Rv isocitrate lyase expressed in Escherichia coli HB101 at 10 umol/L
# T1 sequence (whole entry): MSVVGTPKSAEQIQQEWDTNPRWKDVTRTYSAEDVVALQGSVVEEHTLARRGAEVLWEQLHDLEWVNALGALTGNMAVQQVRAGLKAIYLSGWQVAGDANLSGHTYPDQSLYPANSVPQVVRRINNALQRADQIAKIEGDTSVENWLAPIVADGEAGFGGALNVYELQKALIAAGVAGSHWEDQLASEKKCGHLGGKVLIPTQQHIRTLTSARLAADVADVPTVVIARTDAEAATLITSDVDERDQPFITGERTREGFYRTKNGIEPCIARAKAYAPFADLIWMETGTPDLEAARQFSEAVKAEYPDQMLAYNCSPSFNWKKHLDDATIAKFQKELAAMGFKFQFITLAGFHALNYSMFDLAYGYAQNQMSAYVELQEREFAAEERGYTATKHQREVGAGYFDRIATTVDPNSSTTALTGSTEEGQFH
# Outline: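 Isocitrate lyase assayed per Dixon–Kornberg in 96-well format. Buffer: 50 mmol/L KH2PO4, 4 mmol/L MgCl2, 4 mmol/L phenylhydrazine, 12 mmol/L cysteine, pH 7.0. Glyoxylate phenylhydrazone read at 324 nm. Compounds added in DMSO, with DMSO-alone inhibition subtracted.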
# HepG2 = test: Cytotoxicity against human HepG2 cells after 24 hrs by CellTiter-96 cell viability assay; format: functional, cell-based; conditions: HepG2, 24 h
# Outline: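 Hep G2 human hepatic cells (passage 12), 10,000 per well, grown 24 h at 37 °C, 5% CO2 in MEM with 1% glutamine, 10% FBS and 1% nonessential amino acids. Compounds in DMSO at eight increasing concentrations, quadruplicate, 24 h at 37 °C. Kit reagent added, 1.5 h at 37 °C, absorbance 490 nm. IC50 is the concentration reducing viability to 50% of control.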
# [12] = Selectivity index, ratio of IC50 for human HepG2 cells to MIC for Mycobacterium tuberculosis 331/88 after 14 days; format: functional
# Outline: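 Cytotoxicity in Hep G2 cells (passage 12), 10,000 cells/well, in MEM with 10% FBS, 1% glutamine and 1% nonessential amino acids. Cells preincubated 24 h, 37 °C, 5% CO2. Compounds in DMSO at eight concentrations in quadruplicate, 24 h. MTS-type reagent added for 1.5 h, A490 read, IC50 taken at 50% viability. SI = this IC50 over the 14-day M. tuberculosis MIC.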
Structure (SMILES),MIC [1] [µM],MIC [2] [µM],MIC (Mycobacterium avium [3]) [µM],MIC (Mycobacterium avium [4]) [µM],MIC (Mycobacterium kansasii [5]) [µM],MIC (Mycobacterium kansasii [6]) [µM],MIC (Mycobacterium kansasii [7]) [µM],MIC (Mycobacterium kansasii [8]) [µM],MIC (Mycobacterium kansasii [9]) [µM],MIC (Mycobacterium kansasii [10]) [µM],inhibition [11] [%],IC50 (HepG2) [µM],Selectivity Index [12]
COc1cc(Cl)ccc1-c1nc2cc(Cl)c(Cl)cc2o1,250,250,250,500,250,250,250,250,250,250,0,–,–
COc1ccc(Cl)cc1-c1nc2ccc(Br)cc2o1,125,125,125,125,125,125,125,125,125,125,0,–,–
COc1ccc(Cl)cc1C(=O)Nc1ccc(C(F)(F)F)cc1O,500,500,62.5,62.5,250,–,250,250,250,250,2,4.91,0.01
COc1ccc(Cl)cc1C(=O)Nc1ccc(C(F)(F)F)cc1OC(=O)c1cc(Cl)ccc1OC,250,250,62.5,62.5,8,–,8,16,8,8,9,–,–
COc1cc(Cl)ccc1-c1nc2ccc(Br)cc2o1,125,125,125,125,125,125,125,125,125,125,0,–,–
COc1cc(Cl)ccc1C(=O)Nc1ccc(Cl)cc1OC(=O)c1ccc(Cl)cc1OC,4,8,62.5,62.5,8,16,32,125,16,62.5,0,–,–
COc1cc(Cl)ccc1C(=O)Nc1ccc(C(F)(F)F)cc1O,250,250,62.5,62.5,250,–,250,250,250,250,7,3.9,0.02
O=C(O)CC[N+](=O)[O-],–,–,–,–,–,–,–,–,–,–,25,–,–
COc1cc(Cl)ccc1C(=S)Nc1ccc(C(F)(F)F)cc1O,32,62.5,62.5,62.5,32,–,62.5,62.5,62.5,62.5,23,3.14,0.1
NNC(=O)c1ccncc1 [ISONIAZID],0.5,0.5,> 250,> 250,4,> 250,> 250,> 250,4,4,–,–,–
COc1ccc(Cl)cc1C(=O)Nc1cc(Cl)c(Cl)cc1OC(=O)c1cc(Cl)ccc1OC,8,8,62.5,62.5,4,4,8,8,8,8,3,–,–
COc1cc(Cl)ccc1C(=O)Nc1ccc(C(F)(F)F)cc1OC(=O)c1ccc(Cl)cc1OC,250,250,62.5,62.5,250,–,250,250,250,250,8,–,–
